Data from ChEMBL document CHEMBL5126596, “Design and synthesis of a novel non peptide CN-NFATc signaling inhibitor for tumor suppression in triple negative breast cancer” (Eur J Med Chem, 2022).
Active and inactive are the calls of the source. The calls are words filed in the database; no cut-off is given here.

How the values were obtained:
[1] = Toxicity in BALB/c mouse xenografted with mouse 4T1 cells assessed as effect on body weight at 5 mg/kg, […]; type: organism-based; conditions: in vivo, ip, 120 h, time 5 day
[2] = test system: 4T1; assay: Antitumor activity against mouse 4T1 cells xenografted in BALB/c mouse assessed as decrease in tumor weight at 50 mg/kg, ip measured after 15 days; type: functional, organism-based; conditions: time 15.0 day
In short: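 Female BALB/c mice (8 weeks, 18–19 g) given 0.5 × 10⁶ 4T1 cells in 1:1 DMEM/Matrigel into the number four mammary fat pad. Treatment began at day 11, once tumors exceeded 100 mm³, with randomization to groups of 9–10. Dosing was ip, daily Monday to Friday, for 15 days with DMSO vehicle. Tumors were then excised and weighed; body weight and health were followed.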

[3] = Toxicity in BALB/c mouse xenografted with mouse 4T1 cells assessed as effect on health conditions at 5 mg/kg, […]; type: organism-based; conditions: in vivo, ip, time 5 day
[4] = test system: 4T1; assay: Anti-angiogenesis activity against mouse 4T1 cells xenografted in BALB/c mouse at 5 mg/kg, ip measured after 15 days by anti-CD31 staining based immunohistochemistry analysis; type: functional, organism-based; conditions: time 15.0 day
[5] = target: Protein phosphatase 3 catalytic subunit alpha (Homo sapiens) (UniProt Q08209); assay: Displacement of carboxyfluorescein labelled NFATc2 derived PRIEIT peptide from human CNAalpha (2 to 347 residues) at 10 to 100 uM preincubated for 15 mins followed by CF-PRIEIT addition and measured after 15 mins by fluorescence polarization assay; conditions: dose 10-100 µM, time 30.0 min
In short: (§1)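 FP competition assay: 10 µM human CNAα (residues 2–347) preincubated with compound for 15 min at rt. CF-tagged NFATc2 SPRIEIT peptide (10 nM) then added for a further 15 min. Read at excitation 485 nm / emission 535 nm. Triplicates from at least three independent experiments.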

[6] = target: T1, Nuclear factor of activated T-cells, cytoplasmic 1 (Homo sapiens) (UniProt O95644); assay: Inhibition of NFATC activity in HEK293T cells at 50 uM preincubated for 2 hrs followed by ionomycin/phorbol 12-myristate 13-acetate stimulation and measured after 4 hrs by luciferase reporter assay; type: cell-based; conditions: time 6.0 hrs
T1 sequence (whole entry): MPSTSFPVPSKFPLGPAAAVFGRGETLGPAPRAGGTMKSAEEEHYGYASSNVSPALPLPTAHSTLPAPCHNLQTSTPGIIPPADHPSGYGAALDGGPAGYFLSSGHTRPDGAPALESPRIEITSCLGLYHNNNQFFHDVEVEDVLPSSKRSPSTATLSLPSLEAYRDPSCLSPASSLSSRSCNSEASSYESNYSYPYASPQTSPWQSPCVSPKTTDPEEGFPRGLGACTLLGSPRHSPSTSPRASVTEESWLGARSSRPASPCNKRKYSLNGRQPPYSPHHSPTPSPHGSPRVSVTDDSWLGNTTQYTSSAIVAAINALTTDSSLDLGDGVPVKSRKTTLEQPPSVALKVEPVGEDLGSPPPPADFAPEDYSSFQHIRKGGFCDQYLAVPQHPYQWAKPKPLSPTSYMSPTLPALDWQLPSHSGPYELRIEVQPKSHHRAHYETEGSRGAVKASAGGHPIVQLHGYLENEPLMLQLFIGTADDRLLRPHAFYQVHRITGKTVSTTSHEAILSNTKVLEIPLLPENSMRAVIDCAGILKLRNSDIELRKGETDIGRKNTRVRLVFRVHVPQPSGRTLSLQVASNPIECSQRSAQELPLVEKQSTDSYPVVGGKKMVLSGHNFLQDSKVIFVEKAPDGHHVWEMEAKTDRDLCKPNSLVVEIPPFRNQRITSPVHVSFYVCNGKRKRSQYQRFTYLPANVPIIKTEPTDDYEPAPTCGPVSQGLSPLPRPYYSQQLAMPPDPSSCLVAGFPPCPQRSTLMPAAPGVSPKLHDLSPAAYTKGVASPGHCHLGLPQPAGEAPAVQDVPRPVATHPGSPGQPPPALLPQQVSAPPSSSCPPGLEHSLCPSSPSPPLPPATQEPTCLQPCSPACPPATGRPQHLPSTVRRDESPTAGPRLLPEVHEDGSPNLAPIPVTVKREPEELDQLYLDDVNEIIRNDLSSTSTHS
In short: (§2)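 HEK 293T cells (7.5 × 10⁴/well) co-transfected by CaCl₂ method with 100 ng 3xNFAT-luc and 1 ng pRLnull as transfection control. At 24 h, compound added for 2 h, then stimulated with 1 µM ionomycin, PMA and CaCl₂ for 4 h (20 ng/ml PMA and 2 mM CaCl₂ per figure legend). Luciferase read from crude extracts, relative to stimulated no-compound control (100%). Single doses 50 and 5 μM; dose-response 0.1–50 μM. IC50 by nonlinear regression; 3 experiments in triplicate.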

[7] = Toxicity in BALB/c mouse xenografted with mouse 4T1 cells assessed as effect on body weight at 50 mg/kg, […]; type: organism-based; conditions: in vivo, ip
[8] = Toxicity in BALB/c mouse assessed as loss of body weight at 50 mg/kg, ip administered for 5 days and measured on day 7; type: organism-based; conditions: in vivo, 120 h, time 5 day
In short: (§3)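 BALB/c mice given 50 mg/kg ip daily, Monday to Friday, and killed on day seven. Monitored for macroscopic clinical signs, behavior, weight loss and general health.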

[9] = target: T1, Nuclear factor of activated T-cells, cytoplasmic 1 (Homo sapiens); assay: Inhibition of NFATC activity in HEK293T cells at 5 to 50 uM preincubated for 2 hrs followed by ionomycin/phorbol 12-myristate 13-acetate stimulation and measured after 4 hrs by luciferase reporter assay; type: cell-based; conditions: dose 5-50 µM, time 6.0 hrs; in short: as §2
[10] = target: T1, Nuclear factor of activated T-cells, cytoplasmic 1 (Homo sapiens); assay: Inhibition of NFATC activity in human CD4+ T cells assessed as reduction of IL-2 secretion preincubated for 2 hrs followed by anti-CD3/CD28 stimulation and measured after 48 hrs by ELISA; type: cell-based; conditions: CD4+ve Th
In short: (§4)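 Donor CD4⁺ T cells (1 × 10⁵/well) treated with 10 or 1 μM compound for 2 h. Compound left in place during activation with anti-CD3/CD28 beads (10 cells/bead). IL-2 and IFNγ measured by ELISA in supernatants after 48 h. Mean ± SEM.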

[11] = target: T1, Nuclear factor of activated T-cells, cytoplasmic 1 (Homo sapiens); assay: Inhibition of NFATC activity in human PBMC cells assessed as reduction of IFN gamma gene expression preincubated for 2 hrs followed by ionomycin/phorbol 12-myristate 13-acetate stimulation and measured after 4 hrs byRT-PCR analysis; type: cell-based; conditions: dose 2-50 µM, time 6.0 hrs, DDE = dose-dependent effect
In short: (§5)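 Isolated hPBMC treated with compound at 50, 10 and 2 μM for 2 h. Stimulated without washout with 1 μM ionomycin, 20 nM PMA and 10 mM CaCl₂ for 4 h. RNA extracted and 1 μg reverse-transcribed; qPCR run with UPL probes. Fold change by ΔΔCT. Mean ± SD of 3 independent experiments in triplicate.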

[12] = target: T1, Nuclear factor of activated T-cells, cytoplasmic 1 (Homo sapiens); assay: Inhibition of NFATC activity in HEK293T cells preincubated for 2 hrs followed by ionomycin/phorbol 12-myristate 13-acetate stimulation and measured after 4 hrs by luciferase reporter assay; type: cell-based; conditions: dose 0.1-50 µM, time 6.0 hrs, DDE = dose-dependent effect; in short: as §2
[13] = Toxicity in BALB/c mouse assessed as aberrant behavior at 50 mg/kg, ip administered for 5 days and measured on day 7; type: organism-based; conditions: in vivo, 120 h, time 5 day; in short: as §3
[14] = test system: 4T1; assay: Anti-angiogenesis activity against mouse 4T1 cells xenografted in BALB/c mouse at 50 mg/kg, ip measured after 15 days by anti-CD31 staining based immunohistochemistry analysis; type: functional, organism-based; conditions: time 15.0 day
[15] = target: Protein phosphatase 3 catalytic subunit alpha (Homo sapiens) (UniProt Q08209); assay: Displacement of carboxyfluorescein labelled NFATc2 derived PRIEIT peptide from human CNAalpha (2 to 347 residues) at 100 uM preincubated for 15 mins followed by CF-PRIEIT addition and measured after 15 mins by fluorescence polarization assay; conditions: time 30.0 min; in short: as §1
[16] = target: T1, Nuclear factor of activated T-cells, cytoplasmic 1 (Homo sapiens); assay: Inhibition of NFATC activity in human CD4+ T cells assessed as reduction of IFN gamma secretion preincubated for 2 hrs followed by anti-CD3/CD28 stimulation and measured after 48 hrs by ELISA; type: cell-based; conditions: CD4+ve Th; in short: as §4
[17] = target: T1, Nuclear factor of activated T-cells, cytoplasmic 1 (Homo sapiens); assay: Inhibition of NFATC activity in human PBMC cells assessed as reduction of IL2 gene expression preincubated for 2 hrs followed by ionomycin/phorbol 12-myristate 13-acetate stimulation and measured after 4 hrs by RT-PCR analysis; type: cell-based; conditions: dose 2-50 µM, time 6.0 hrs, DDE = dose-dependent effect; in short: as §5
[18] = test system: CD4+ve Th; assay: Immunosuppressive activity in human CD4+ve Th cells assessed as inhibition of T cell proliferation […] by [3H]-thymidine incorporation based scintillation counter method; type: functional; conditions: dose <= 10.0 µM, DDE = dose-dependent effect
[19] = Toxicity in BALB/c mouse xenografted with mouse 4T1 cells assessed as effect on health conditions at 50 mg/kg, […]; type: organism-based; conditions: in vivo, ip
[20] = target: Protein phosphatase 3 catalytic subunit alpha (Homo sapiens) (UniProt Q08209); assay: Displacement of carboxyfluorescein labelled NFATc2 derived PRIEIT peptide from human CNAalpha (2 to 347 residues) at 10 uM preincubated for 15 mins followed by CF-PRIEIT addition and measured after 15 mins by fluorescence polarization assay; conditions: time 30.0 min; in short: as §1
[21] = Toxicity in BALB/c mouse assessed as clinical signs of abnormal constitution at 50 mg/kg, ip administered for 5 days and measured on day 7; type: organism-based; conditions: in vivo, 168 h, time 7 day; in short: as §3
[22] = test system: 4T1; assay: Antitumor activity against mouse 4T1 cells xenografted in BALB/c mouse assessed as decrease in tumor weight at 50 mg/kg, ip measured after 15 days; conditions: time 15.0 day

With `C=CC[C@@H]1/C=C(\C)C[C@H](C)C[C@H](OC)[C@H]2O[C@@](O)(C(=O)C(=O)N3CCCC[C@H]3C(=O)O[C@H](/C(C)=C/[C@@H]3CC[C@@H](O)[C@H](OC)C3)[C@H](C)[C@@H](O)CC1=O)[C@H](C)C[C@@H]2OC` [TACROLIMUS ANHYDROUS] the Activity [1] was “Non-Toxic”, the Activity [2] was “Active” and the Activity [3] was “Non-Toxic”. For the same molecule, the Activity [4] was “Active”.

In the case of `O=C(O)CNS(=O)(=O)c1cccc(NC(=O)CNC(=O)c2cnc3ccccc3c2)c1`, the Activity [5] is reported as “Active” and the inhibition [6] is reported as 60%.

For `CS(=O)(=O)NCc1cccc(NC(=O)c2ccc3[nH]ccc3c2)c1`, the Activity [7] was “Non-Toxic”, the Activity [8] was “Non-Toxic” and the inhibition [9] was 80%. The inhibition [10] was “Active”, the Activity [11] was “Dde” and the Activity [5] was “Active”. The inhibition [12] was “Dde”, the Activity [13] was “Non-Toxic” and the Activity [14] was “Active”. The Activity [15] was “Active”, the inhibition [16] was “Active” and the Activity [17] was “Dde”. The Activity [18] was “Dde”, the Activity [19] was “Non-Toxic” and the Activity [20] was “Active”. For the same molecule, the Activity [21] was “Non-Toxic” and the Activity [22] was “Active”.

In the case of `CS(=O)(=O)NCc1cccc(NC(=O)c2csc3ccccc23)c1`, the inhibition [9] is reported as 80%, the inhibition [10] is reported as “Active” and the Activity [11] is reported as “Dde”. The inhibition [12] was “Dde”, the Activity [15] was “Active” and the inhibition [16] was “Active”. For the same molecule, the Activity [17] was “Dde” and the Activity [18] was “Dde”.

For `Cc1ccc(C(=O)NCC(=O)Nc2cc(S(=O)(=O)Nc3ccc(Cl)cc3)ccc2Cl)s1`, the Activity [7] was “Non-Toxic”, the Activity [8] was “Non-Toxic” and the inhibition [9] was 80%. For the same molecule, the inhibition [10] was “Active”, the Activity [11] was “Dde” and the Activity [5] was “Active”. For the same molecule, the inhibition [12] was “Dde”, the Activity [13] was “Non-Toxic” and the inhibition [16] was “Active”. The Activity [17] was “Dde”, the Activity [18] was “Dde” and the Activity [19] was “Non-Toxic”. The Activity [21] was “Non-Toxic” and the Activity [22] was “Active”.

With `O=C(O)CNS(=O)(=O)c1cccc(NC(=O)CNC(=O)Cc2ccsc2)c1` the Activity [5] was “Active” and the inhibition [6] was 60%.

With `O=C(O)CNS(=O)(=O)c1cccc(NC(=O)CNC(=O)c2csc3ccccc23)c1` the Activity [5] was “Active” and the inhibition [6] was 60%.

In the case of `CCc1ccc(C(=O)Nc2cccc(CNS(C)(=O)=O)c2)cc1`, the Activity [15] is reported as “Active” and the inhibition [6] is reported as 60%.

In the case of `O=C(CNC(=O)c1ccc2[nH]ccc2c1)Nc1cccc(S(=O)(=O)N2CCCCC2)c1`, the Activity [5] is reported as “Active”, the inhibition [12] is reported as “Dde” and the inhibition [6] is reported as 60%.

In the case of `CS(=O)(=O)NCc1cccc(NC(=O)Cc2ccsc2)c1`, the Activity [15] is reported as “Active”, the Activity [20] is reported as “Active” and the inhibition [6] is reported as 60%.

For `CCc1ccc(C(=O)NCC(=O)Nc2cccc(S(=O)(=O)NCC(=O)O)c2)cc1`, the Activity [5] was “Active” and the inhibition [6] was 60%.

With `O=C(O)CNS(=O)(=O)c1cccc(NC(=O)CNC(=O)OCc2ccccc2)c1` the Activity [5] was “Active” and the inhibition [6] was 60%.

For `CNc1ccc(C(=O)NCC(=O)Nc2cccc(S(=O)(=O)NCC(=O)O)c2)cc1`, the Activity [5] was “Active” and the inhibition [6] was 60%.
